From PubChem BioAssay
YB-1 expr inh – YB-1 expression inhibition; U2OS, qRT-PCR YB-1 vs CDIP delta delta Cp, 16 h; active compounds read high; zero = DMSO, each unit about twofold; delta delta Cp (YB-1 minus CDIP) (no concentration beside the values); 30,000 compounds, 0.37% hits;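 active = delta delta Cp rounded down to an integer at or above 3, about 3 SD of DMSO wells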;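 note: higher means less YB-1 transcript or more CDIP transcript relative to DMSO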
INS-1E ATP HTS – preserves ATP levels in cytokine-treated INS-1E cells; INS-1E cytokine-induced death, ATP luminescence, 48 h; normalised: neutral wells 0, positive control 100; protection from cytokine-induced ATP loss, % at 10 µM; 20,000 compounds, 0.1% hits; AID 488910;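 active = mean replicate protection from cytokine-induced ATP loss at least 50% and at least 75% of replicates each reaching 50%; inconclusive = meets only one of the two criteria, mean or replicate share; inactive = fails both the mean and replicate share criteria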
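Material: INS-1E rat cells; Quantity: 8000 cells/well; Buffer or medium: phenol-red-free RPMI with 5% fetal bovine serum; Probe or stimulus: cytokine cocktail of IFN-γ, TNF-α and IL-1β; Compound dosing: single test concentration per compound, delivered by pin transfer; Incubation: 48 h co-treatment, 10 min post-lysis read; Signal: CellTiter-Glo luminescence.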
T cruzi intra – intracellular Trypanosoma cruzi inhibition. intracellular Trypanosoma cruzi in host cells, plate reader. activity score (inhibition), % at 5.01 µM. 22,000 compounds, 4.9% hits. AID 651903; in the data active = activity score above about 55%; inconclusive = no clear call, values can overlap the other calls;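 note: parasites and compound incubated about four days before reading; 0% = median of neutral control wells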
* = called active by the depositor. Only a selection was taken, and hits are over-represented in it overall.

Results for C[C@@H]1CN([C@H](C)CO)C(=O)c2cccc(NC(=O)c3nc4ccccc4s3)c2O[C@H]1CN(C)S(=O)(=O)c1ccccc1 ?
YB-1 expr inh: -0.33; INS-1E ATP HTS: -11; T cruzi intra: 28

What do the screens show for `COc1ccc(-n2ncc(NC(=O)N3CCOCC3)c2C)cc1`?
YB-1 expr inh: -0.15

Results for C[C@@H]1CN([C@@H](C)CO)C(=O)c2cccc(NC(=O)c3nc4ccccc4s3)c2O[C@@H]1CN(C)Cc1ccc(C(F)(F)F)cc1 ?
YB-1 expr inh: 0.2; INS-1E ATP HTS: -56; T cruzi intra: 61*

What do the screens show for `C[C@@H]1CN([C@H](C)CO)C(=O)c2cccc(NC(=O)c3nc4ccccc4s3)c2O[C@@H]1CN(C)C(=O)Nc1ccc(F)cc1`?
YB-1 expr inh: 0.21; INS-1E ATP HTS: -5; T cruzi intra: 13

How did COc1ccc(CC(=O)c2ccc(O)cc2O)cc1 do in these assays?
YB-1 expr inh: 0.15

How did CNC[C@@H]1Oc2ccc(NC(=O)CCN3CCOCC3)cc2CC(=O)N([C@@H](C)CO)C[C@@H]1C do in these assays?
YB-1 expr inh: 0.19; INS-1E ATP HTS: 1; T cruzi intra: -17

Results for COC(=O)c1cc(O)c(C(=O)c2c(O)cccc2C(=O)O)c(O)c1 ?
YB-1 expr inh: -0.029

What do the screens show for `C[C@@H]1CN([C@@H](C)CO)C(=O)c2cccc(NC(=O)Nc3ccc4c(c3)OCO4)c2O[C@H]1CN(C)Cc1ccc(C(=O)Nc2ccccc2N)cc1`?
YB-1 expr inh: 0.072; INS-1E ATP HTS: -1; T cruzi intra: 68*

Results for C[C@H]1CN([C@@H](C)CO)C(=O)c2cc(NS(=O)(=O)c3ccccc3)ccc2O[C@@H]1CN(C)Cc1ccc(-c2ccccc2)cc1 ?
YB-1 expr inh: -0.13; INS-1E ATP HTS: -24; T cruzi intra: 67*

What do the screens show for `C[C@@H]1CN([C@@H](C)CO)C(=O)c2cc(NC(=O)Nc3ccc(C(F)(F)F)cc3)ccc2O[C@H]1CN(C)Cc1ccc(C(=O)Nc2ccccc2N)cc1`?
YB-1 expr inh: 0.43; INS-1E ATP HTS: 2; T cruzi intra: 39

Results for Cc1ccc(S(=O)(=O)Nc2ccc3c(c2)CC(=O)N([C@@H](C)CO)C[C@H](C)[C@H](CN(C)Cc2ccc(-c4ccccc4)cc2)O3)cc1 ?
YB-1 expr inh: -0.013; INS-1E ATP HTS: -32; T cruzi intra: 27

Results for C[C@@H]1CCCCO[C@@H](CN(C)Cc2ccncc2)[C@@H](C)CN([C@H](C)CO)C(=O)c2cc(NC(=O)Nc3ccc(C(F)(F)F)cc3)ccc2O1 ?
YB-1 expr inh: -0.1; INS-1E ATP HTS: -3; T cruzi intra: 57*

Results for C[C@H](CO)N1C[C@H](C)[C@H](CN(C)Cc2ccc(C(=O)Nc3ccccc3N)cc2)Oc2ccc(NC(=O)Nc3ccc4c(c3)OCO4)cc2C1=O ?
YB-1 expr inh: 0.091; INS-1E ATP HTS: -3; T cruzi intra: 74*

How did C[C@@H]1CN([C@H](C)CO)C(=O)Cc2cc(NC(=O)Cc3cn(C)c4ccccc34)ccc2O[C@H]1CN(C)Cc1ccc(-c2ccccc2)cc1 do in these assays?
YB-1 expr inh: -0.18; INS-1E ATP HTS: -3; T cruzi intra: 64*

How did C[C@@H]1CCCCO[C@@H](CN(C)S(C)(=O)=O)[C@@H](C)CN([C@H](C)CO)C(=O)c2cc(NC(=O)Nc3ccc(C(F)(F)F)cc3)ccc2O1 do in these assays?
YB-1 expr inh: 0.23; INS-1E ATP HTS: -1; T cruzi intra: 11

Results for C[C@@H]1CCCCO[C@@H](CN(C)Cc2ccccc2)[C@@H](C)CN([C@H](C)CO)C(=O)c2cc(NC(=O)Nc3ccc(C(F)(F)F)cc3)ccc2O1 ?
YB-1 expr inh: 0.19; INS-1E ATP HTS: -40; T cruzi intra: 71*

What do the screens show for `O=S(=O)(/N=C(\Oc1ccccc1)c1ccccc1)c1ccc(Br)cc1`?
YB-1 expr inh: 0.028

How did CC(=O)C(O)(C(=O)OCc1ccc(O[C@@H]2O[C@H](CO)[C@@H](O)[C@H](O)[C@H]2O)cc1)C(C)C (stereo partly specified) do in these assays?
YB-1 expr inh: 2.7

What do the screens show for `Cc1ccc(S(=O)(=O)Nc2ccc3c(c2)C(=O)N([C@H](C)CO)C[C@@H](C)[C@H](CN(C)Cc2ccc(C(F)(F)F)cc2)O3)cc1`?
YB-1 expr inh: 0.17; INS-1E ATP HTS: -3; T cruzi intra: 3

What do the screens show for `C=CCNC(=S)NC1(C)CCS(=O)(=O)C1` (stereo unspecified)?
YB-1 expr inh: 0.17

Results for C[C@@H]1CN([C@@H](C)CO)C(=O)c2cccc(NC(=O)Nc3ccc(C(F)(F)F)cc3)c2O[C@H]1CN(C)Cc1ccc(C(=O)Nc2ccccc2N)cc1 ?
YB-1 expr inh: -0.21; INS-1E ATP HTS: -26; T cruzi intra: inconclusive

How did OC(c1ccccc1)c1oc2ccccc2c1-c1cnn(-c2ccccc2)c1 (stereo unspecified) do in these assays?
YB-1 expr inh: -0.29

Results for C[C@H]1CN([C@@H](C)CO)C(=O)c2cccc(NC(=O)Nc3ccc(C(F)(F)F)cc3)c2O[C@@H]1CN(C)Cc1ccc(Oc2ccccc2)cc1 ?
YB-1 expr inh: -0.5; INS-1E ATP HTS: -34; T cruzi intra: 30

Results for C[C@@H]1CCCCO[C@H](CN(C)C(=O)Nc2ccc(C(F)(F)F)cc2)[C@@H](C)CN([C@H](C)CO)C(=O)c2cc(NS(=O)(=O)c3ccccc3)ccc2O1 ?
YB-1 expr inh: 0.19; INS-1E ATP HTS: -30; T cruzi intra: 45

What do the screens show for `C[C@H](CO)N1C[C@H](C)[C@@H](CN(C)S(=O)(=O)c2ccc(-c3ccccc3)cc2)OCc2cnnn2CCCC1=O`?
YB-1 expr inh: -0.26; T cruzi intra: 80*

Results for C[C@H]1CN([C@@H](C)CO)C(=O)c2cc(NC(=O)Nc3cccc4ccccc34)ccc2O[C@H]1CN(C)Cc1ccc(C(F)(F)F)cc1 ?
YB-1 expr inh: 0.15; T cruzi intra: 5

Results for Cn1c(CSCc2ccccc2)c(C#N)c2ccccc21 ?
YB-1 expr inh: 0.097

What do the screens show for `C[C@@H]1CN([C@H](C)CO)C(=O)Cc2cc(NC(=O)c3ccncc3)ccc2O[C@H]1CN(C)Cc1ccc(C(F)(F)F)cc1`?
YB-1 expr inh: 0.12; INS-1E ATP HTS: 5; T cruzi intra: 19

How did CCOC(=O)Cn1nc(C(F)(F)F)cc1C do in these assays?
YB-1 expr inh: -0.026

What do the screens show for `CN(CC(=O)C1=C(c2ccc(Br)cc2)C(=O)c2ccccc2C1=O)c1ccccc1`?
YB-1 expr inh: 0.072

What do the screens show for `CCOc1cccc(/C=N/NC(=O)CCCCCCC(=O)OC)c1OCC`?
YB-1 expr inh: 0.028; INS-1E ATP HTS: 6; T cruzi intra: 1

What do the screens show for `C[C@H]1CN([C@@H](C)CO)C(=O)Cc2cc(NC(=O)C3CCCCC3)ccc2O[C@@H]1CN(C)Cc1ccc(-c2ccccc2)cc1`?
YB-1 expr inh: -0.067; INS-1E ATP HTS: -39; T cruzi intra: 60*

Results for C[C@@H]1CN([C@H](C)CO)C(=O)Cc2cc(NS(=O)(=O)c3ccc(F)cc3)ccc2O[C@@H]1CN(C)Cc1ccc(Cl)c(Cl)c1 ?
YB-1 expr inh: 0.056; INS-1E ATP HTS: -34; T cruzi intra: 63*

How did COc1ccc(CN(C)C[C@@H]2Oc3c(NC(=O)Nc4ccc(C(F)(F)F)cc4)cccc3C(=O)N([C@H](C)CO)C[C@H]2C)cc1 do in these assays?
YB-1 expr inh: 0.29; INS-1E ATP HTS: -77; T cruzi intra: 79*
